Assay results published in article PMC6828636 (European Journal of Drug Metabolism and Pharmacokinetics, 2019).
pIC50: −log10 of the molar value.

Tests used:
[1] = system: P-gp and BCRP; assay: Efflux in wildtype Caco-2 cells; assay type: in vitro ADME; conditions: human
Procedure, shortened: (§1)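 Bidirectional transport was measured in wildtype Caco-2 cells and in proprietary derivatives with reduced BCRP (CPT-B1) or P-gp (CPT-P1) expression. Test compound was used at 0.5, 2 and 10 μM in wildtype cells and at 2 μM in the reduced-expression lines. Probe substrates served as positive controls and reference inhibitors as negative controls. Efflux ratios were calculated.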

[2] = target: OATP2B1 (Homo sapiens, UniProt O94956); assay: OATP2B1 uptake inhibition in transfected HEK cells; assay type: in vitro ADME
Sequence of OATP2B1 (O94956 whole entry): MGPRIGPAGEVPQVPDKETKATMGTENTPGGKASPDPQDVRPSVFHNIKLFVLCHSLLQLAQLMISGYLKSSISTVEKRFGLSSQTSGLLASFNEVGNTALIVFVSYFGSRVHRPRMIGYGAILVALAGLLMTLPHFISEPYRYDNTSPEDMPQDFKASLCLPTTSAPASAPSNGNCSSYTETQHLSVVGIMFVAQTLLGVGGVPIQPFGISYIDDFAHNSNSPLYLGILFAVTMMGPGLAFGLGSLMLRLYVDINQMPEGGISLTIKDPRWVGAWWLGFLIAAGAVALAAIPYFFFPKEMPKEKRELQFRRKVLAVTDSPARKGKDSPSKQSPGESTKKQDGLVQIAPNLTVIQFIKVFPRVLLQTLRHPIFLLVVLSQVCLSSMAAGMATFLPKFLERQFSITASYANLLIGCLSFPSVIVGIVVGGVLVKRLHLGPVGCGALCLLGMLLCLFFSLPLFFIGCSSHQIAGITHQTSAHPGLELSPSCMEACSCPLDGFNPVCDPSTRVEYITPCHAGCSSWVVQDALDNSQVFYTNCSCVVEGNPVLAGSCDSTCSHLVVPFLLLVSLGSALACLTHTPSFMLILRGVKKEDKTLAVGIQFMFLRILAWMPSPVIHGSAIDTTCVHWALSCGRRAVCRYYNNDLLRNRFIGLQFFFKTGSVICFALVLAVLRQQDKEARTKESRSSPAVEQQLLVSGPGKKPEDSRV
Procedure, shortened: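 HEK cells overexpressing NTCP, OAT1, OAT3, OATP2B1, OCT1 or OCT2 were incubated with probe substrate. Pairs were estrone 3-sulfate/cyclosporin A (NTCP), PAH/probenecid (OAT1), furosemide/probenecid (OAT3), estrone 3-sulfate/glibenclamide (OATP2B1), 3H-MPP+/decynium 22 (OCT1) and 3H-MPP+/imipramine (OCT2). IC50 was determined with and without test compound, at ≤50 µM for the parent and ≤10 µM for the metabolite.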

[3] = target: T1, BCRP (Homo sapiens, UniProt Q9UNQ0); assay: Efflux in CPT-B1 cells; assay type: in vitro ADME; conditions: Caco-2
T1 sequence (Q9UNQ0 1-655): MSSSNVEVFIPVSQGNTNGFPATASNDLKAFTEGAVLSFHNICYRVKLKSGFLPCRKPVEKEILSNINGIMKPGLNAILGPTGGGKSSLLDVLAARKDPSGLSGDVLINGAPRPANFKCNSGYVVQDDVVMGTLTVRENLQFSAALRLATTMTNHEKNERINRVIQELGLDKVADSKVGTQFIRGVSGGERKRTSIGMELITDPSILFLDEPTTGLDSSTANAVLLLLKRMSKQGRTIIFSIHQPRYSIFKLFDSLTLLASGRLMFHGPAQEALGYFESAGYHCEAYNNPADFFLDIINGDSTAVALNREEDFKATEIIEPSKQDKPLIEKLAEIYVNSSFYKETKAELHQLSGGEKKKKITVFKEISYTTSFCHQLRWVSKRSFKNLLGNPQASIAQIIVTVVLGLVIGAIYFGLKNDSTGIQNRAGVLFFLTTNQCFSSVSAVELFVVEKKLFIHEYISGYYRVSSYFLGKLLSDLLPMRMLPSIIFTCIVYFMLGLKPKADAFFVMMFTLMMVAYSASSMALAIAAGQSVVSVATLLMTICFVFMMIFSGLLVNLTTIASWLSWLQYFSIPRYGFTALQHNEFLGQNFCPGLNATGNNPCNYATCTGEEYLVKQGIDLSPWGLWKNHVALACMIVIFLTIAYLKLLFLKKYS
Procedure, shortened: as §1

[4] = target: T2, P-gp (Homo sapiens, UniProt P08183); assay: Efflux in CPT-P1 cells; assay type: in vitro ADME; conditions: Caco-2
T2 sequence (P08183 whole entry): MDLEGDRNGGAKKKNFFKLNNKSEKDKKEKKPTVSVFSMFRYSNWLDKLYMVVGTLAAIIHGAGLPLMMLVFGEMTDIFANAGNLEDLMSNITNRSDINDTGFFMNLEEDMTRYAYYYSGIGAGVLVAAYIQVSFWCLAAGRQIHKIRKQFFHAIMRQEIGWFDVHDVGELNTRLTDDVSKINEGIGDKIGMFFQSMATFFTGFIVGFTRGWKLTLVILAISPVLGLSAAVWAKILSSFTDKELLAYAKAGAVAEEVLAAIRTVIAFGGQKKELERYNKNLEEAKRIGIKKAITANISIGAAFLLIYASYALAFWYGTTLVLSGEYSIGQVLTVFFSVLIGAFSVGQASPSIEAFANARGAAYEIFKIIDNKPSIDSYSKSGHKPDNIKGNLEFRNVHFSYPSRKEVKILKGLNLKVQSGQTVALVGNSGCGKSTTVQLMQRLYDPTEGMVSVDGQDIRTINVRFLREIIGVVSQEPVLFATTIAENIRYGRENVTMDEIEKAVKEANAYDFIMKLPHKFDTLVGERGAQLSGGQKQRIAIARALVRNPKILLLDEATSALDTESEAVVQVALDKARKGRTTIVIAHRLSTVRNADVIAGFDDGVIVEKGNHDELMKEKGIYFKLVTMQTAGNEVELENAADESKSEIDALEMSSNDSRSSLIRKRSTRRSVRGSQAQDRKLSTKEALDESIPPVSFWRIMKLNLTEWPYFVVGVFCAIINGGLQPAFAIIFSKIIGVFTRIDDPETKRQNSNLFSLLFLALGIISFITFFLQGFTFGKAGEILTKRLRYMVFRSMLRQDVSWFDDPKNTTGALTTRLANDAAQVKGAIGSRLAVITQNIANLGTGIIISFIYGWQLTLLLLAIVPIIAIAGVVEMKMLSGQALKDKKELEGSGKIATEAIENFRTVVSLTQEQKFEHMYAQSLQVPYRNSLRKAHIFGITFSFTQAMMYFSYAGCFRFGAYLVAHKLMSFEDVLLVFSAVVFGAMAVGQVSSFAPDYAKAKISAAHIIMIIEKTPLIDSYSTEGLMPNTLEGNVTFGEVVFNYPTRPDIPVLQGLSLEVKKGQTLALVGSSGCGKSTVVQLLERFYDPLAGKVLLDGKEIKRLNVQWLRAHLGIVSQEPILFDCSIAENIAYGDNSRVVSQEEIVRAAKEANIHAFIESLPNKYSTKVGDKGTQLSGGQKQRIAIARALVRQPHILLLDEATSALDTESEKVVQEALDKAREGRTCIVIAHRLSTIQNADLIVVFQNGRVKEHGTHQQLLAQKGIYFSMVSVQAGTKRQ
Procedure, shortened: as §1

[5] = target: T2, P-gp; assay: P-gp inhibition in Caco-2 cells; assay type: in vitro ADME
Procedure, shortened: (§2)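 Efflux transporter inhibition in Caco-2 monolayers. Test compound at 0.25–60 μM. Probe/reference-inhibitor pairs were digoxin/cyclosporin A (P-gp) and cladribine/Ko143 (BCRP). Probe transport was measured with and without test compound, and IC50 was derived from that inhibition.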

[6] = system: CYP3A4; conditions: healthy volunteers; ref data on file; cited from earlier work
[7] = target: T1, BCRP; assay: BCRP inhibition in Caco-2 cells; assay type: in vitro ADME
Procedure, shortened: as §2

[8] = Phase I study: darolutamide effect on rosuvastatin pharmacokinetics; assay type: in vivo, human; conditions: darolutamide 600 mg BID with single dose rosuvastatin 5 mg
[9] = assay type: in vivo, human; conditions: healthy male volunteers
[10] = darolutamide 600 mg; ref data on file; cited from earlier work
[11] = rodents; cited from earlier work
[12] = system: CYP1A2; assay type: in vitro ADME; conditions: primary human hepatocytes, three donors, 3 days dosing, 0.005–10 mg/l
[13] = system: CYP2B6; assay type: in vitro ADME; conditions: primary human hepatocytes, three donors, 3 days dosing, 0.005–10 mg/l
[14] = target: T1, BCRP; assay: Efflux in BCRP-MDCK cells; assay type: in vitro ADME; conditions: reduced in the presence of BCRP-specific inhibitor Ko143

| SMILES | efflux ratio at 0.5 μM [1] | efflux ratio at 2 μM [1] | efflux ratio at 10 μM [1] | pIC50 [2] | efflux ratio at 2 μM [3] | efflux ratio at 2 μM [4] | pIC50 [5] | share of clearance attributed to CYP3A4 metabolism [6] | pIC50 [7] | effect of rosuvastatin on darolutamide exposure [8] | safety with concomitant dabigatran etexilate or midazolam [9] | clinically relevant intestinal concentration [10] | penetration of the blood-brain barrier [11] | maximal fold induction of CYP1A2 [12] | maximal fold induction of CYP2B6 [13] | efflux ratio [14] |
| --- | --- | --- | --- | --- | --- | --- | --- | --- | --- | --- | --- | --- | --- | --- | --- | --- |
| CC(O)c1cc(C(=O)N[C@@H](C)Cn2ccc(-c3ccc(C#N)c(Cl)c3)n2)[nH]n1 (stereo partly shown) [Darolutamide, darolutamide] | 78 | 98 | 14 | < 4.30 | 36 | 3.6 | 4.79 | 30% | 5.89 | no clinically relevant effects | No safety concerns were identified | 270 µM | low penetration |  |  |  |
| CC(=O)c1cc(C(=O)N[C@@H](C)Cn2ccc(-c3ccc(C#N)c(Cl)c3)n2)[nH]n1 [Keto-darolutamide, keto-darolutamide] |  |  |  |  |  |  |  |  |  |  |  |  |  | < 2 fold | < 2 fold | > 2 |
